Laboratory results as given in ChEMBL document CHEMBL4477211, “Synthesis and Investigation of Tetrahydro-β-carboline Derivatives as Inhibitors of the Breast Cancer Resistance Protein (ABCG2)” (J Med Chem, 2016).

Assays:
[1] = target: T1, Broad substrate specificity ATP-binding cassette transporter ABCG2 (Homo sapiens, UniProt Q9UNQ0); assay: Inhibition of human ABCG2 expressed in baculovirus infected Sf9 cell membrane assessed as inhibition of vanadate sensitive ATPase activity at 1 uM after 20 mins by colorimetric method; details: sf9, 20 min
T1 sequence (Q9UNQ0 whole entry): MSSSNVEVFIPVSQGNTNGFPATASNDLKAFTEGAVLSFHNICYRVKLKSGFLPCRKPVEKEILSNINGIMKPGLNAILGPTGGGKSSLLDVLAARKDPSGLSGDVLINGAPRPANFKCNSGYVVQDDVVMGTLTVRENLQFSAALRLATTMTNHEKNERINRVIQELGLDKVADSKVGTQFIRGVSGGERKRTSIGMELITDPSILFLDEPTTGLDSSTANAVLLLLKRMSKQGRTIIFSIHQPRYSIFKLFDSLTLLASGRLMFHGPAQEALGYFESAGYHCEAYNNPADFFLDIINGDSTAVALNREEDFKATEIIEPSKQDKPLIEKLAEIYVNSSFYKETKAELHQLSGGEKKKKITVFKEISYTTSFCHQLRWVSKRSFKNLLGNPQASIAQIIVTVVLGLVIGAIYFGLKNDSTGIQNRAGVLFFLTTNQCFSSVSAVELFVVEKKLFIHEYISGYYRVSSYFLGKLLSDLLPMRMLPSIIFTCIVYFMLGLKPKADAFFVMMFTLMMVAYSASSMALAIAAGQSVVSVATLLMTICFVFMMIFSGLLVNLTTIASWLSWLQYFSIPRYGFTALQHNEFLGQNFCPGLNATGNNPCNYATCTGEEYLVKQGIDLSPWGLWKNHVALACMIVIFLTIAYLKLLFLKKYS

[2] = Cytotoxicity against wild-type MDCK2 cells assessed as reduction in cell viability after 72 hrs by MTT assay; type: cell-based, Canis lupus familiaris; details: dog, wild-type MDCK2 (MDCK-II) cells
Summary of the method: (§1)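 MDCK II cells retrovirally transfected with human ABCG2-GFP cDNA, and wild-type MDCK II, in DMEM with 10% FBS. Seeded at 3 x 10^3 cells/well and attached 6 h at 37 °C, 5% CO2. Compounds up to 100 µM for 72 h. Controls were 10% DMSO and medium. MTT (5 mg/ml) added for 1 h, read at 570 nm minus 690 nm. Data normalised; GI50 from variable-slope sigmoidal fit.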

[3] = target: T1, Broad substrate specificity ATP-binding cassette transporter ABCG2; assay: Inhibition of human ABCG2 expressed in baculovirus infected Sf9 cell membrane assessed as inhibition of vanadate sensitive quercetin-stimulated ATPase activity after 20 mins by colorimetric method
Summary of the method: (§2)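 Cholesterol-loaded membranes from Sf9 cells infected with baculovirus carrying human wild-type ABCG2; 10 µg protein per reaction. Buffer: 40 mM MOPS-Tris pH 7.0, 50 mM KCl, 2 mM DTT, 0.5 mM EGTA-Tris, 5 mM azide, 1 mM ouabain. Started with 3.3 mM MgATP, 20 min at 37 °C, stopped with SDS. Pi measured by molybdate/ascorbate colour at 880 nm against K2HPO4 standard.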

ABCB1 = ABCB1 (Homo sapiens, UniProt P08183); assay: Inhibition of ABCB1 in human A2780/ADR cells assessed as reduction in calcein AM efflux at 10 uM pre-incubated for 30 mins before calcein AM addition and measured for 60 mins by microplate reader analysis relative to control; type: cell-based; details: probe calcein AM
ABCB1, sequence (P08183 whole entry): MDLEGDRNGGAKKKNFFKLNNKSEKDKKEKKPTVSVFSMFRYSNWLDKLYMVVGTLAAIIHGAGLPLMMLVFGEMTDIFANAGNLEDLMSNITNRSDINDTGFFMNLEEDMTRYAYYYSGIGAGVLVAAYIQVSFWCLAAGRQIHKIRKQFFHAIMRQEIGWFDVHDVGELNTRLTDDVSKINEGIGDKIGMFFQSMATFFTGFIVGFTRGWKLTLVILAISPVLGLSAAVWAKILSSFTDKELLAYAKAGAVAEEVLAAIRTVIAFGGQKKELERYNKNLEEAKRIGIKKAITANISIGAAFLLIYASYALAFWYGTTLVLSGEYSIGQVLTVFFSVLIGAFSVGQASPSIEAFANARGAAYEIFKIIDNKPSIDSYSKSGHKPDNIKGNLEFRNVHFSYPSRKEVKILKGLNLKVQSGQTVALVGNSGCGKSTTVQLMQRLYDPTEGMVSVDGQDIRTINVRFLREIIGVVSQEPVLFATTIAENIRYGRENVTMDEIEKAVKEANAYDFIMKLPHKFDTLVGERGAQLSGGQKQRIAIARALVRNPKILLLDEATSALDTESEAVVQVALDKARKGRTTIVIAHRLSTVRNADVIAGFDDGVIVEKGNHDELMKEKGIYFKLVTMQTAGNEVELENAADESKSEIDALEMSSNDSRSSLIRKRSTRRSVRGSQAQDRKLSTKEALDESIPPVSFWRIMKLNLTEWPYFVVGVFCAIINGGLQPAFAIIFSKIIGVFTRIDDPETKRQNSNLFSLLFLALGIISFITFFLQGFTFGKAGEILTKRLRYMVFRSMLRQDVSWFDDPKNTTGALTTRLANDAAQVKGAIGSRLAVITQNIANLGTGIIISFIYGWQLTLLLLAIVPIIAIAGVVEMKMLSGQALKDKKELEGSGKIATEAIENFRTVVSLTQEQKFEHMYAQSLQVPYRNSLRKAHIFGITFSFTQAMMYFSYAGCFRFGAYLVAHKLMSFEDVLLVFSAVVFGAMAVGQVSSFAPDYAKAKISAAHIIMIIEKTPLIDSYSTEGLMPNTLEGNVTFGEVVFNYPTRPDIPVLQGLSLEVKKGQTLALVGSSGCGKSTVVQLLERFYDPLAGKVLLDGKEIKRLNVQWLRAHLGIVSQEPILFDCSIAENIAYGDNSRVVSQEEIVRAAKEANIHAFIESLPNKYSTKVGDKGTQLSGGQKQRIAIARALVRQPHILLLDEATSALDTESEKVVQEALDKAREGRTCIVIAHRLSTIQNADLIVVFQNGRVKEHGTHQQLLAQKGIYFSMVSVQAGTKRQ
Summary of the method: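 Compound at 10 µM pre-incubated 30 min at 37 °C. Calcein AM added from 3.125 µM solution. Fluorescence (ex 485/em 520 nm) read every 60 s for 60 min.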

[4] = Cytotoxicity against MDCK2 cells expressing human ABCG2 assessed as reduction in cell viability after 72 hrs by MTT assay; type: ADME, cell-based, Canis lupus familiaris; details: dog, MDCK2 (MDCK-II) cells expressing human ABCG2; summary of the method: as §1
[5] = target: T1, Broad substrate specificity ATP-binding cassette transporter ABCG2; assay: Reversal of human ABCG2-mediated resistance to SN-38 in human ABCG2 expressed MDCK2 cells assessed as reduction in SN-38 GI50 after 72 hrs by MTT assay
[6] = Solubility in pH 7.4 Krebs-HEPES buffer at 10 uM after 2 hrs by UV-visible spectrophotometric analysis; type: physicochemical; details: pH 7.4, 2 h
Summary of the method: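 10 µM test solutions prepared from DMSO stocks as for the Hoechst 33342 assay, in Krebs-HEPES pH 7.4. Absorbance at an absorption peak maximum recorded every 120 s for 2 h at room temperature by UV/visible spectrophotometer.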

ABCG2 = target: T2, ABCG2 (Homo sapiens, UniProt Q9UNQ0); assay: Ratio of IC50 for human ABCG2 expressed in baculovirus infected Sf9 cell membrane assessed as inhibition of vanadate sensitive quercetin-stimulated ATPase activity to IC50 for human ABCG2 expressed in baculovirus infected Sf9 cell membrane assessed as inhibition of vanadate sensitive basal ATPase activity; details: read-out: Ratio IC50
T2 sequence (Q9UNQ0 whole entry): T1 sequence (Q9UNQ0 whole entry)

[7] = target: T1, Broad substrate specificity ATP-binding cassette transporter ABCG2; assay: Inhibition of human ABCG2 expressed in MDCK2 cells assessed as reduction in Hoechst 33342 efflux pre-incubated for 30 mins before Hoechst 33342 addition and measured for 120 mins by microplate reader analysis; type: cell-based
Summary of the method: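 Compound dilutions up to 10 µM (from 10 mM DMSO stocks) pre-incubated 30 min at 37 °C. Hoechst 33342 then added from 6 µM solution. Fluorescence (ex 355/em 460 nm) read each 60 s over 120 min.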

[8] = target: T1, Broad substrate specificity ATP-binding cassette transporter ABCG2; assay: Inhibition of human ABCG2 expressed in baculovirus infected Sf9 cell membrane assessed as inhibition of vanadate sensitive basal ATPase activity after 20 mins by colorimetric method; summary of the method: as §2
[9] = target: ATP-dependent translocase ABCB1 (Homo sapiens, UniProt P08183); assay: Inhibition of ABCB1 in human A2780/ADR cells assessed as reduction in calcein AM efflux pre-incubated for 30 mins before calcein AM addition and measured for 60 mins by microplate reader analysis relative to control; type: cell-based
ATP-dependent translocase ABCB1, sequence (P08183 whole entry): as above

[10] = Ratio of GI50 for wild-type MDCK2 cells to IC50 for human ABCG2 expressed in MDCK2 cells
[11] = Ratio of GI50 for MDCK2 cells expressing human ABCG2 to IC50 for human ABCG2 expressed in MDCK2 cells
[12] = target: T1, Broad substrate specificity ATP-binding cassette transporter ABCG2; assay: Inhibition of human ABCG2 expressed in MDCK2 cells assessed as reduction in pheophorbide A efflux pre-incubated for 30 mins before pheophorbide A addition and measured for 120 mins by flow cytometry

inhibition at 1 h, 10 µM (ABCB1) [%] | IC50 ([7]; read-out: IC50) [µM] | IC50 [9] [µM] | SMILES | further results
> 25 | 2.78 | 7.94 | O=C(c1ccccc1)N1CCc2c([nH]c3ccccc23)C1c1ccccc1 (configuration not stated) | inhibition (INH) [1]: Active; GI50 at 72 h [2]: 12.4 µM; IC50 [3]: 2.02 µM; GI50 at 72 h [4]: 12.9 µM; Activity [5]: Dose-dependent effect; solubility [6]: Soluble; selectivity ratio (ABCG2): 10.3; IC50 [8]: 0.196 µM
< 25 | > 10 |  | c1ccc(CN2CCc3c([nH]c4ccccc34)C2c2ccccc2)cc1 (configuration not stated) | solubility [6]: Soluble
< 25 | 0.382 |  | COc1ccc2[nH]c3c(c2c1)CCN(C(=O)c1ccccc1)C3c1ccc(Cl)c(Cl)c1 (configuration not stated) | Ratio [10]: <=20; inhibition (INH) [1]: Active; GI50 at 72 h [2]: 5.27 µM; IC50 [3]: 0.299 µM; Ratio [11]: <=20; GI50 at 72 h [4]: 4.17 µM; Activity [5]: Dose-dependent effect; selectivity ratio (ABCG2): 10.4; IC50 [8]: 0.029 µM
< 25 |  |  | c1ccc(C2NCCc3c2[nH]c2ccccc32)cc1 (configuration not stated) | IC50 [12]: Not Active; IC50 [7]: Not Active
> 25 | 0.869 | 22.5 | O=C(c1ccccc1)N1CCc2c([nH]c3ccccc23)C1c1cccc(Cl)c1 (configuration not stated) | IC50 ([12]; read-out: IC50): 0.811 µM
> 25 | 1.1 | 8.76 | O=C(c1ccccc1)N1CCc2c([nH]c3ccccc23)C1c1ccc(F)c(F)c1 (configuration not stated) | IC50 ([12]; read-out: IC50): 1.8 µM
< 25 | 0.687 |  | O=C(c1ccccc1)N1CCc2c([nH]c3ccccc23)C1c1ccc(Br)cc1 (configuration not stated) | Ratio [10]: 20 - 30; inhibition (INH) [1]: Active; GI50 at 72 h [2]: 19.4 µM; IC50 [3]: 0.863 µM; Ratio [11]: 20 - 30; GI50 at 72 h [4]: 20.6 µM; Activity [5]: Dose-dependent effect; selectivity ratio (ABCG2): 7.7; IC50 [8]: 0.112 µM
> 25 | 1.75 | 9.55 | COc1ccc(C(=O)N2CCc3c([nH]c4ccccc34)C2c2ccccc2)cc1 (configuration not stated) | 
> 25 | 10.4 | 9.23 | CCn1c2c(c3ccccc31)CCN(C(=O)c1ccccc1)C2c1ccccc1 (configuration not stated) | solubility [6]: Soluble
> 25 | 7.82 | 7.4 | CC(=O)Nc1ccc(C2c3[nH]c4ccccc4c3CCN2C(=O)c2ccccc2)cc1 (configuration not stated) | solubility [6]: Soluble
> 25 | 1.92 | 6.22 | COc1cccc(C2c3[nH]c4ccccc4c3CCN2C(=O)c2ccccc2)c1 (configuration not stated) | 
> 25 | 1.89 | 13.4 | O=C(c1ccccc1)N1CCc2c([nH]c3ccccc23)C1c1ccc(F)cc1 (configuration not stated) | 
> 25 | 1.26 | 23.4 | O=C(c1ccc(Cl)cc1)N1CCc2c([nH]c3ccccc23)C1c1ccc(F)c(F)c1 (configuration not stated) | 
< 25 | 0.238 |  | COc1cccc(C(=O)N2CCc3c([nH]c4ccccc34)C2c2ccc(Cl)c(Cl)c2)c1 (configuration not stated) | Ratio [10]: <=20; inhibition (INH) [1]: Active; GI50 at 72 h [2]: 6.55 µM; IC50 [3]: 0.262 µM; Ratio [11]: <=20; GI50 at 72 h [4]: 5.82 µM; IC50 ([12]; read-out: IC50): 0.206 µM; Activity [5]: Dose-dependent effect; selectivity ratio (ABCG2): 7; IC50 [8]: 0.038 µM
< 25 | > 10 |  | CCn1c2c(c3ccccc31)CCN(C(=O)c1cccc(OC)c1)C2c1ccc(Cl)c(Cl)c1 (configuration not stated) | solubility [6]: Soluble
> 25 | 1.45 | 3.38 | COc1ccc(C(=O)N2CCc3c([nH]c4ccccc34)C2c2cccc(OC)c2)cc1 (configuration not stated) | 
< 25 | 1.78 |  | O=C(c1ccc(Cl)cc1)N1CCc2c([nH]c3ccccc23)C1c1ccc(Br)cc1 (configuration not stated) | 

inhibition at 1 h, 10 µM (ABCB1) [%] | IC50 ([7]; read-out: IC50) [µM] | IC50 [9] [µM] | SMILES | further results
< 25 | 1.43 |  | Cc1ccc(C2c3[nH]c4ccccc4c3CCN2C(=O)c2ccccc2)cc1 (configuration not stated) | 
< 25 | 1.32 |  | O=C(c1cccc2ccccc12)N1CCc2c([nH]c3ccccc23)C1c1ccc(Cl)c(Cl)c1 (configuration not stated) | 
> 25 | 3.62 | 7.33 | COc1ccc(C2c3[nH]c4ccccc4c3CCN2C(=O)c2ccccc2)cc1OC (configuration not stated) | 
< 25 | 1.03 |  | O=C(c1ccc(Cl)cc1)N1CCc2c([nH]c3ccccc23)C1c1ccc(Cl)c(Cl)c1 (configuration not stated) | 
> 25 | 0.805 | 8.24 | COc1ccc(C(=O)N2CCc3c([nH]c4ccccc34)C2c2ccc(F)c(F)c2)cc1 (configuration not stated) | 
< 25 |  |  | COc1cccc(C2NCCc3c2[nH]c2ccccc32)c1 (configuration not stated) | IC50 [12]: Not Active; IC50 [7]: Not Active
< 25 | > 10 |  | Clc1ccc(C2c3[nH]c4ccccc4c3CCN2Cc2ccccc2)cc1Cl (configuration not stated) | solubility [6]: Soluble
> 25 | 0.698 | 14.3 | COc1ccc(C(=O)N2CCc3c([nH]c4ccccc34)C2c2ccc(Cl)c(Cl)c2)cc1OC (configuration not stated) | 
> 25 | 1.1 | 2.86 | COc1ccc(C(=O)N2CCc3c([nH]c4ccccc34)C2c2ccc(F)c(F)c2)cc1OC (configuration not stated) | 
> 25 | 2 | 6.55 | N#Cc1cccc(C2c3[nH]c4ccccc4c3CCN2C(=O)c2ccccc2)c1 (configuration not stated) | 
 |  |  | COc1ccc2c(c1)[nH]c1c(C)nccc12 [HARMINE] | inhibition (INH) [1]: Not Active; GI50 at 72 h [2]: 2.3 µM; GI50 at 72 h [4]: 2.42 µM
> 25 | 2.21 | 12 | COc1ccc(C2c3[nH]c4ccccc4c3CCN2C(=O)c2ccccc2)cc1 (configuration not stated) | 
> 25 | 2.33 | 12.9 | CC(C)CC1c2[nH]c3ccccc3c2CCN1C(=O)c1ccccc1 (configuration not stated) | 
< 25 | 1.23 |  | COc1ccc(C(=O)N2CCc3c([nH]c4ccccc34)C2c2ccc(C(F)(F)F)cc2)cc1 (configuration not stated) | solubility [6]: Soluble
> 25 | 4.49 | 11.3 | O=C(c1ccccc1)N1CCc2c([nH]c3ccccc23)C1c1ccccc1F (configuration not stated) | 
> 25 | 0.883 | 19.2 | COc1ccc(C(=O)N2CCc3c([nH]c4ccccc34)C2c2cccc(Cl)c2)cc1 (configuration not stated) | 
